Results from different studies.
Protocols differ between the studies behind these lines.
Read-out: cell growth or viability

Structure (SMILES) | cell line | method | concentration | time | endpoint | value
CC=C1[C@H]2C=C(C)C[C@]1(N)c1cc(CC)c(=O)[nH]c1C2 | IMR-90 | MTT | 100 µM | 24 h | cell death | 2.2%
CC(C)C[C@@H](C=O)NC(=O)[C@H](CC(C)C)NC(=O)[C@H](CC(C)C)NC(=O)OCc1ccccc1 | Caco-2 | neutral red | – | 48 h | CC50 | < 0.15 µM
CC=C1[C@H]2C=C(C)C[C@]1(N(C)C)c1ccc(OC)nc1C2 | IMR-90 | MTT | 100 µM | 24 h | cell death | 5.5%
Nc1nc(F)nc2c1ncn2[C@@H]1O[C@H](CO)[C@@H](O)[C@@H]1O | LLC-MK2 | – | – | 5 days | CC50 | 54.1 µM
O=c1c(O[C@@H]2O[C@H](CO)[C@@H](O)[C@H](O)[C@H]2O)c(-c2ccc(O)cc2)oc2cc(O)cc(O)c12 | RD | WST-1 | – | – | IC50 | 48.8 µM
Nc1nc(F)nc2c1ncn2[C@@H]1O[C@H](COP(=O)(O)O)[C@@H](O)[C@@H]1O | LLC-MK2 | – | – | 5 days | CC50 | 60.6 µM
CC(C)(C)NC(=O)N[C@H](C(=O)N1C[C@H]2[C@@H]([C@H]1C(=O)NC(CC1CCC1)C(=O)C(N)=O)C2(C)C)C(C)(C)C (some centres unmarked) | Caco-2 | neutral red | – | 48 h | CC50 | > 100 µM
COc1ccc(C[C@H](NC(=O)[C@H](C)NC(=O)CN2CCOCC2)C(=O)N[C@@H](Cc2ccccc2)C(=O)C(=O)Nc2ccccc2)cc1 | Caco-2 | ATP luminescence | – | 48 h | CC50 | 16.2 µM
